From ChEMBL document CHEMBL1671826, “Effect of Inhibiting Histone Deacetylase with Short-Chain Carboxylic Acids and Their Hydroxamic Acid Analogs on Vertebrate Development and Neuronal Chromatin” (ACS Med Chem Lett, 2011) come the findings set out here.

One data set concerns the target T1, Histone deacetylase 7 (Homo sapiens, UniProt Q8WUI4).
T1 sequence (Q8WUI4 whole entry): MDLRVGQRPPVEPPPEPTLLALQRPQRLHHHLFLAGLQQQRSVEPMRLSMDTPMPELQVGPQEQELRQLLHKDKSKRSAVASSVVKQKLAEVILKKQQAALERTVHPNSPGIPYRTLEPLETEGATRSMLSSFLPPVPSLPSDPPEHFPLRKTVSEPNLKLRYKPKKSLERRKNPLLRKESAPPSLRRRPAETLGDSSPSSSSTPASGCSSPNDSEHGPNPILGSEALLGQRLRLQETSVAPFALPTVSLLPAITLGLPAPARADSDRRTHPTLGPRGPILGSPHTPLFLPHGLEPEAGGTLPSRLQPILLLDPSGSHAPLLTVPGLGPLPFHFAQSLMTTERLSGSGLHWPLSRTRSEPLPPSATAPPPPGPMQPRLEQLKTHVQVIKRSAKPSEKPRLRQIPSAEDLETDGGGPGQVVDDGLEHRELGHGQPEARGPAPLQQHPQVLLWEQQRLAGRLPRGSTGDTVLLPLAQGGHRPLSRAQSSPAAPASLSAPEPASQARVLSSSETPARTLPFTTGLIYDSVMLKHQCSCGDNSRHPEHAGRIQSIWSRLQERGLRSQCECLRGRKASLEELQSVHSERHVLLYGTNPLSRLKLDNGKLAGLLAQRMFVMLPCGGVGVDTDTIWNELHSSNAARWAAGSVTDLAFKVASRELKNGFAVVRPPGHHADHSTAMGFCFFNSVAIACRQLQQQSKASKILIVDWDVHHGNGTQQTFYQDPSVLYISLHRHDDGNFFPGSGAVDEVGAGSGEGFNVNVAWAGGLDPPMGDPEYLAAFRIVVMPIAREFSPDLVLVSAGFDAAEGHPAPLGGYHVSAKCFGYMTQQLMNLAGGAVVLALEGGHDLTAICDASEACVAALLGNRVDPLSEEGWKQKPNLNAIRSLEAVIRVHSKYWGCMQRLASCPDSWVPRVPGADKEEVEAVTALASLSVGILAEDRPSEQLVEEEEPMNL
As to the kind of experiment: Inhibition of human recombinant HDAC7.

The next data set deals with Histone deacetylase 9 (Homo sapiens, UniProt Q9UKV0). As to the kind of experiment: Inhibition of human recombinant HDAC9. The method, boiled down:
(§1)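 Recombinant HDAC isoforms incubated with acetyl-lysine tripeptide–AMC substrate (mimics histone H4 K12), or trifluoroacetyl-lysine-AMC for class IIa enzymes, each substrate at its Km; trypsin cleavage of deacetylated product releases fluorescent AMC. IC50 from two experiments in duplicate, mean ± SD.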

The species named for the next data set is Mus musculus. As to the kind of experiment: Inhibition of HDAC in mouse primary forebrain neurons assessed as acetylation of histone H3 lysine 9 at 92.5 uM after 24 hrs by immunofluorescence assay.
A further data set concerns the target Histone deacetylase 1 (Homo sapiens, UniProt Q13547). Description: Inhibition of human recombinant HDAC1. In short, it runs like this: as §1
In the next data set the target is Histone deacetylase 2 (Homo sapiens, UniProt Q92769). Description: Inhibition of human recombinant HDAC2. The method, boiled down: as §1
The next data set has as its target Histone deacetylase 3 (Homo sapiens, UniProt O15379). Description: Inhibition of human recombinant HDAC3. In short, it runs like this: as §1
The target of data set [1] is T2, Protein deacetylase HDAC6 (Homo sapiens, UniProt Q9UBN7).
T2 sequence (Q9UBN7 whole entry): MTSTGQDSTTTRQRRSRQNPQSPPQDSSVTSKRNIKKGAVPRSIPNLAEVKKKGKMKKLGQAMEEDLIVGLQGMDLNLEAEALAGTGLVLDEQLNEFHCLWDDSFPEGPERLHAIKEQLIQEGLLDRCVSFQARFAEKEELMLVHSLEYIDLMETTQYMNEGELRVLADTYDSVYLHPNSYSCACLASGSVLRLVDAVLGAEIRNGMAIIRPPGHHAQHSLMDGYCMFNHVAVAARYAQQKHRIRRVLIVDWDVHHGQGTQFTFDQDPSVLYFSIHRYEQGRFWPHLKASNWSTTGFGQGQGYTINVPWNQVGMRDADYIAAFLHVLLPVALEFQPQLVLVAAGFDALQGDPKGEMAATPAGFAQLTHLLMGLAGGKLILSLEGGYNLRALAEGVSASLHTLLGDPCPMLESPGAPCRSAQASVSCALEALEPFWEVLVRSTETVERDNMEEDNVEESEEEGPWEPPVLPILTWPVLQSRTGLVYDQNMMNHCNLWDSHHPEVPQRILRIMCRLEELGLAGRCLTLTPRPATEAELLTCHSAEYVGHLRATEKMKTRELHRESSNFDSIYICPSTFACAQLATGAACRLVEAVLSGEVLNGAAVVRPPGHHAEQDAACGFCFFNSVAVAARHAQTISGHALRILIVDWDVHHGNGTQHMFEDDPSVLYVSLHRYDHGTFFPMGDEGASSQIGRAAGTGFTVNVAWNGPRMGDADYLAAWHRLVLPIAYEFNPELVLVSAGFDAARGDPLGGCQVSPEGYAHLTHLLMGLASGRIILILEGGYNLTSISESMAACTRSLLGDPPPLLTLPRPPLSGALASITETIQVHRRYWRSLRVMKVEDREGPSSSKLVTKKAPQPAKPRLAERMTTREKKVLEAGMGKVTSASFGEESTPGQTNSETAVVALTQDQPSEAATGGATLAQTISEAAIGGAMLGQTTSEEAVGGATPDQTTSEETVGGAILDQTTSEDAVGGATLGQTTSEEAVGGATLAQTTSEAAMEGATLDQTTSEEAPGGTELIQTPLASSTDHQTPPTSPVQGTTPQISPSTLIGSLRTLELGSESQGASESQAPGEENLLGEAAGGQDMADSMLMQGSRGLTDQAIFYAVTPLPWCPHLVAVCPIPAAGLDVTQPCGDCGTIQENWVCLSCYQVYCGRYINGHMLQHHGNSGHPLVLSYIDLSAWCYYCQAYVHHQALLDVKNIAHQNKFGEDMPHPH
As to the kind of experiment: Inhibition of human recombinant HDAC6. In short, it runs like this:
as §1

The species entered for data set [2] is Xenopus laevis. Description: Induction of developmental deffects in frog embryos assessed as loss of anterior structures at 2 mM after 18 hrs. It is filed as organism-based. The conditions noted are these: in vivo, 2000 µM. In short, it runs like this: (§2)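 Xenopus laevis embryos exposed in the whole-organism development assay at 2 mM and scored morphologically for loss of anterior structures, shortened anterior–posterior axis, and heart looping and pigment defects; compared with untreated embryos.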

The species named for data set [3] is Xenopus laevis. As to the kind of experiment: Induction of developmental deffects in frog embryos assessed as shortening of anterior-posterior axis at 2 mM after 18 hrs. It is filed as organism-based. The conditions noted are these: in vivo, 2000 µM. The method, boiled down: as §2
For data set [4], the species on record is Xenopus laevis. As to the kind of experiment: Induction of developmental deffects in frog embryos assessed as heart looping and pigment deffects at 2 mM after 18 hrs. It is filed as organism-based. The conditions noted are these: in vivo, 2000 µM. In short, it runs like this: as §2
The species entered for data set [5] is Xenopus laevis. Description: Induction of tubulin acetylation in frog embryos at 2 mM after 18 hrs Western blotting. The method, boiled down: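 Frog embryos treated from stage 18 (end of neurulation) through tailbud stages (32) for 18 h at the indicated concentrations; acetylated tubulin detected by Western blot.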
The species named for data set [6] is Xenopus laevis. Description: Induction of histone H3 acetylation in frog embryos at 2 mM after 2 hrs Western blotting. The method, boiled down:
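Frog embryos treated from completion of neurulation (stage 18) into tailbud stages for 2 h at the indicated concentrations; histone acetylation read by Western blot.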

Calls of active or inactive are those of the source. No cut-off for these calls is given here.

Histone deacetylase 9, sequence (Q9UKV0 whole entry, canonical isoform): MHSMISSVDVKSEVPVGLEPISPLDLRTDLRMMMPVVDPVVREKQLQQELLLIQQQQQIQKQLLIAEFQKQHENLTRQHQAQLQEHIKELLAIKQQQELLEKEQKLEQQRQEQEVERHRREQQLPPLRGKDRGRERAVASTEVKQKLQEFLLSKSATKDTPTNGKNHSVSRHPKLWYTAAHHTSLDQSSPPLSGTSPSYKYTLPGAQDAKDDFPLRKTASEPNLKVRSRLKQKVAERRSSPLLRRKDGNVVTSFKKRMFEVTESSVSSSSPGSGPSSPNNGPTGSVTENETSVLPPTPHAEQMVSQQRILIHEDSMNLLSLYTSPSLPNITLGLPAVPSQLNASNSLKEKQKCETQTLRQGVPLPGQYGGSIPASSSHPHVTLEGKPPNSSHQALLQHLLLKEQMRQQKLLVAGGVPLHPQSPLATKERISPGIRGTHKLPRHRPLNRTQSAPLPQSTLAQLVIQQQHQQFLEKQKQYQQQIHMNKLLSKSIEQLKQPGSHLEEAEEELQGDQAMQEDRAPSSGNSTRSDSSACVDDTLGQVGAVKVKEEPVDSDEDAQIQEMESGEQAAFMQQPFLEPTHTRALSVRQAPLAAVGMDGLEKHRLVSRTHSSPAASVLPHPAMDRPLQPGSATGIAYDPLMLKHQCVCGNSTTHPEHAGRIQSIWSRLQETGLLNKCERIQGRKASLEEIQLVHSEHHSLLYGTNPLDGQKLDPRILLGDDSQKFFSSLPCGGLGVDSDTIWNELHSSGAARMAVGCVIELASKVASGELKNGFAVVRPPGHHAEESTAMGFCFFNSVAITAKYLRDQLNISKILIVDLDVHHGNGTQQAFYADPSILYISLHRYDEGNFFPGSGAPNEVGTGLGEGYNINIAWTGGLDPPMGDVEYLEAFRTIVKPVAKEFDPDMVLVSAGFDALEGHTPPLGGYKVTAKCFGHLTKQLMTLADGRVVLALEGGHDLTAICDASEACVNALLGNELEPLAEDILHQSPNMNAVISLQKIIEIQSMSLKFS
Histone deacetylase 1, sequence (Q13547 whole entry): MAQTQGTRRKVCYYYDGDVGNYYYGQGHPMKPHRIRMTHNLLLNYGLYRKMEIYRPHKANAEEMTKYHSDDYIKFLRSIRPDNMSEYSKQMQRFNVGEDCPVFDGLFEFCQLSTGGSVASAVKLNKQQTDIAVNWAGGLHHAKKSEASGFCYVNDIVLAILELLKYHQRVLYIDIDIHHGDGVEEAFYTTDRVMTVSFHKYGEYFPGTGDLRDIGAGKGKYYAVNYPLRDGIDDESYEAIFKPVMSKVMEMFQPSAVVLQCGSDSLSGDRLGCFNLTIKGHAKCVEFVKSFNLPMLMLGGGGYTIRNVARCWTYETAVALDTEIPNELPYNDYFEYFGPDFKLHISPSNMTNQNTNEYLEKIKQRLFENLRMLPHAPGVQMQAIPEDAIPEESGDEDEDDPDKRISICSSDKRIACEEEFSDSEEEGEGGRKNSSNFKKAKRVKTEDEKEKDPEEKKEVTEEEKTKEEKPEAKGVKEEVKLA
Histone deacetylase 3, sequence (O15379 whole entry): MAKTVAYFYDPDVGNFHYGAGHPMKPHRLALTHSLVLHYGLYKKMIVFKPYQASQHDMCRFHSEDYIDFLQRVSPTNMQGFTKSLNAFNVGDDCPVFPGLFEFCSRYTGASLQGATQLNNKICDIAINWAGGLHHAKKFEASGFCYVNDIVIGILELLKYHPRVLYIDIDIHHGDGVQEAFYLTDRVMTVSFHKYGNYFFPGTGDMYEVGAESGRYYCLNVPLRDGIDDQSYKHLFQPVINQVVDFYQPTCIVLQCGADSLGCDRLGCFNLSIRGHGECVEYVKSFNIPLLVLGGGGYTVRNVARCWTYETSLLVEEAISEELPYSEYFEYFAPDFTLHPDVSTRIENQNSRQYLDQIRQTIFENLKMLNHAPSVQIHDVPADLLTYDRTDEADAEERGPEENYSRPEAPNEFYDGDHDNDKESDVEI
Histone deacetylase 2, sequence (Q92769 whole entry): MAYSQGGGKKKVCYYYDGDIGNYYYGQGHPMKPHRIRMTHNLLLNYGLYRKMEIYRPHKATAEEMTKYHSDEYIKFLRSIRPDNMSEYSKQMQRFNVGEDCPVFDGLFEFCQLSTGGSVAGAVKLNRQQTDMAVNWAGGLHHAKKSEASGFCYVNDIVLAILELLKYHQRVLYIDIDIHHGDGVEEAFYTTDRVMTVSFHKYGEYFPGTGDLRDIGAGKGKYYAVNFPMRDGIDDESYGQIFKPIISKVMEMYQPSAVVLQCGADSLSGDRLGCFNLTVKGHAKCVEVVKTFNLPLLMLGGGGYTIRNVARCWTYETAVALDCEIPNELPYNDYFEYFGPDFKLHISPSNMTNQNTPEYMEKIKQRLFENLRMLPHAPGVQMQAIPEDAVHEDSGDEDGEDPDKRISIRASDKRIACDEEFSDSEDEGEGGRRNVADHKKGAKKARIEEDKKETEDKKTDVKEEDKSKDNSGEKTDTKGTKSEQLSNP

Consider `O=C(O)CCCc1ccccc1`, for which the 50% inhibitory concentration (IC50) at Histone deacetylase 7 and on Histone deacetylase 9 was above 2000 µM in each case. In addition, in the data set listed under Mus musculus, the inhibition result was “inactive”.

Consider `CCCC(CCC)C(=O)NO` [VALPROPYLHYDROXAMIC ACID], for which the IC50 at Histone deacetylase 1 is 560 µM; at Histone deacetylase 2, 680 µM; on Histone deacetylase 3 it was 340 µM; on Histone deacetylase 9, 91 µM; in [1], 16 µM. In addition, the Activity result in the data set listed under Xenopus laevis [2], in the data set filed under Xenopus laevis [3] and in the data set listed under Xenopus laevis [4] was “Non-toxic” throughout. Besides, the result in the data set filed under Xenopus laevis [5] was Active. In the data set filed under Xenopus laevis [6], the result was inactive. The inhibition entry in the data set listed under Mus musculus was “inactive”.
